Results: PubChem BioAssay AID504383 (The Scripps Research Institute Molecular Screening Center, 2011)
Among all 2,500 compounds or so, about 1,200 (48%) were called active. The set was probably picked from earlier hits. This is one part of the list. Unmarked numbers belong to inactive results.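 How the source made its calls: active means mean activation above the low control average plus 3 SD, as set in the primary screen (cut at about 12% in these data); inactive means the rest.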

What follows are compounds tested against Troponin I, cardiac muscle (Homo sapiens) + Troponin T, cardiac muscle (Homo sapiens) + Troponin C, slow skeletal and cardiac muscles (Homo sapiens) (UniProt P19429+P45379+P63316) (assay: calcium sensitizers of cardiac thin filaments – biochemical, IANBD-TnC fluorescence, triplicate, confirmation (AID 504383;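 further: 0% = DMSO at 0.472 mM calcium and 100% = DMSO at 2.9 mM calcium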)). Details: IANBD-labeled cardiac RTF, Ca2+ sensitivity fluorescence; at 7.2 µM; stronger effect = higher value; scaled from EC20 to saturating calcium; tested at EC20 calcium, 0.472 mM.
Outline: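 material = labelled regulated thin filaments | probe or stimulus = Ca2+ 0.472 mM, EC20 level | dosing = single nominal compound dose of 7.2 µM | schedule = 15 min at 25 °C | signal = fluorescence intensity of labelled filaments | evaluation = fluorescence gain scaled between EC20 and EC100 calcium controls | benchmarks = low control EC20 calcium, high control EC100 calcium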

SMILES	activation
CN(C)Cc1c(O)ccc2c1O/C(=C\C=C\c1ccccc1)C2=O	6.64%
CCOc1ccccc1C1C(C#N)=C(N)SC(N)=C1C#N	5.25%
O=C(NN1C(=O)/C(=C/c2ccc(O)cc2)SC1=S)c1ccccc1O	9.61%
CCOC(=O)/C(C#N)=C(C)/C=C1\Sc2ccccc2N1CC	11.9% (active)
CN(C)C=NC(=O)c1cc(C(=O)c2ccccc2Cl)c[nH]1	11%
Cc1cc(C)c(C(N)=O)c(Nc2ccc(F)cc2)n1	1.65%
COc1cc(/C=C2\CCC(C)C3=C(c4cc(OC)c(OC)c(OC)c4)C(C#N)=C(N)OC32)cc(OC)c1OC (stereo unspecified)	36.4% (active)
CC1(c2ccc(OC(F)F)cc2)NC(=O)N(CC(=O)Nc2ccc(F)cc2)C1=O (stereo unspecified)	1.92%
COc1ccc(/C=N/Nc2ncc(C(F)(F)F)cc2Cl)cc1OC	-2.64%
CN(C)c1ccc(/C=C/c2ccc3ccccc3n2)cc1	14.9% (active)
COc1ccc(Cn2nnc3ccccc32)cc1	8.45%
O=C(CNCc1cccs1)Nc1cc(S(=O)(=O)N2CCCC2)ccc1Cl	17.9% (active)
N#Cc1c(NC(=O)/C=C/C(=O)O)sc2c1CCN(Cc1ccccc1)C2	13.4% (active)
NS(=O)(=O)c1ccc(N2N=C(c3ccccc3)CC2c2ccccc2)cc1 (stereo unspecified)	31% (active)
Clc1ccc(-c2cn3nc4c(nc3n2)CCCC4)cc1	9.46%
CCc1cc(=O)n2c([nH]c3ccccc32)c1C#N	3.83%
O=C(COC(=O)c1ccc(S(=O)(=O)N2CCCC2)cc1)NCc1ccco1	11.6% (active)
N#C/C(=C\c1ccc(N2CCOCC2)o1)C(=O)NC1CCCCC1	28.9% (active)
CCCOc1ccc(N)cc1N	10.4%
COc1ccc(-c2nn(CCC(=O)O)cc2/C=C2\SC(N)=NC2=O)cc1	8.42%
COc1cc(C(=O)NCc2nnc(SCC(=O)Nc3ccc4c(c3)OCO4)o2)cc(OC)c1OC	165% (active)
Cc1nn(Cc2c(F)c(F)c(F)c(F)c2F)c(C)c1NC(=O)c1nn(C)c(C)c1Br	9.42%
COc1ccc(N2C(=O)C3C(C2=O)C(C(=O)c2ccc(Cl)cc2)N2CCCC32)cc1 (stereo unspecified)	8.37%

SMILES	activation
CC1(C)CC(CC(=O)Nc2nccs2)(c2ccccc2)CCO1 (stereo unspecified)	604% (active)
CCN(CC)c1ccc(/C=C(\C#N)C(=O)c2ccc(Br)cc2)cc1	3.52%
Cc1cccc(Nc2c([N+](=O)[O-])c(=O)oc3ccccc23)c1	23.2% (active)
O=C(OCCN1C(=O)c2cccc3c(N4CCOCC4)ccc(c23)C1=O)c1ccc(Cl)cc1Cl	39.1% (active)
COc1cc(OC)c(OC)cc1/C=C1/Cc2ccccc2C1=O	8.78%
O=C(Nc1nccs1)C1CCN(S(=O)(=O)c2ccccc2)CC1	1030% (active)
CCN(CC)c1ccc2cc(C(=O)Nc3ccccn3)c(=O)oc2c1	7.83%
CN(C)S(=O)(=O)c1ccc2c(c1)/C(=C/c1cc3c([nH]1)CCCC3)C(=O)N2	18.2% (active)
CC1=Nc2ccccc2/C1=C/c1nc(-c2ccc(C)s2)oc1O	7.81%
COC(=O)Cc1ccc(NC(=S)NCCCN2CCOCC2)cc1	2.97%
COc1ccc(C2c3ccc(O)cc3Oc3ncn(CCN4CCOCC4)c(=N)c32)cc1OC (stereo unspecified)	23% (active)
CCOc1ccc(NC(=O)/C(C#N)=C\c2ccc(N3CCCC3)c(C)c2)cc1	1.35%
O=C(NC(=S)NCC1CCCO1)C(c1ccccc1)c1ccccc1 (stereo unspecified)	12.2% (active)
CSc1cccc(NC(=O)c2ccc(Cl)nc2)c1	15.5% (active)
CC1(C)CC(N2CCCC2)=CC(=[N+]2CCCCC2)C1	16% (active)
COC(=O)c1ccc(CSc2nnc(NCc3ccccc3)s2)o1	17.8% (active)
CCOC(=O)c1cc(C#N)c(SCC(=O)c2cc(C#N)c(SC)nc2C)[nH]c1=O	15.6% (active)
CNc1ccccc1C(C)(C)c1cc(C)[nH]n1	28.3% (active)
Cc1ccc(S(=O)(=O)c2cc(C#N)c(=O)[nH]c2N)cc1	23.8% (active)
CCNC(=O)/C(C#N)=C/c1c(N2CCN(Cc3ccc4c(c3)OCO4)CC2)nc2c(C)cccn2c1=O	9.67%
O=C(NC1CCCCC1)c1cccc2c1C(=O)c1ccc(N3CCC(Cc4ccccc4)CC3)cc1S2(=O)=O	5.3%
O=C(CSc1ccc(-c2cccs2)nn1)N1CCCCC1	0.96%
Cc1ccc(N2C3=C(C(=O)CC(C)(C)C3)C(c3cn(C)nc3C)C3=C2CC(C)(C)CC3=O)cc1	35.1% (active)
